≈ marks a conversion by molar mass, not a printed value.
Key:
Assay type in all cases: functional
[1] = tested on: Enterococcus sp.; test: Antibacterial activity against Enterococcus sp. J 14365/08 after 48 hrs by microdilution broth method; settings: J 14365/08, 48 h
In short: (§1)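 Mueller-Hinton broth microdilution (modified M07-A07), pH 7.4 (±0.2). Compounds dissolved in DMSO, tested at final 500 to 0.49 µmol/L. Inoculum in sterile water matched to 0.5 McFarland. Incubated in the dark, humid atmosphere, 35 °C, read at 24 and 48 h visually and at 540 nm. MIC taken as ≥95% growth reduction (IC95) versus control.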

[2] = tested on: Escherichia coli; test: Antibacterial activity against Escherichia coli CCM4517 after 48 hrs by microdilution broth method; settings: CCM4517, 48 h; in short: as §1
[3] = tested on: Candida tropicalis; test: Antifungal activity against Candida tropicalis 156 after 48 hrs by microdilution broth method; settings: Candida tropicalis, 156, 48 h
In short: (§2)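 CLSI M27-A3 broth microdilution in RPMI 1640 with glutamine, buffered to pH 7.0 with MOPS; DMSO diluent. Yeast inoculum 5 × 10^3 ± 0.2 CFU/mL. Moulds grown on Sabouraud agar 3–10 days before spore harvest, final inoculum 0.5-5 × 10^4 CFU/mL, checked in a Bürker chamber. Incubated dark, humid, 35 °C, read at 24 and 48 h visually and at 540 nm. MIC taken as ≥80% (yeasts) or ≥50% (filamentous) growth reduction versus control.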

[4] = tested on: Staphylococcus aureus; test: Antibacterial activity against methicillin-resistant Staphylococcus aureus H 5996/08 after 48 hrs by microdilution broth method; settings: H 5996/08, 48 h
[5] = tested on: Mycobacterium avium; test: Antimycobacterial activity against Mycobacterium avium 330/80 after 14 days; settings: 330/80, 336 h
[6] = tested on: Escherichia coli; test: Antibacterial activity against Escherichia coli CCM4517 after 24 hrs by microdilution broth method; settings: CCM4517, 24 h; in short: as §1
[7] = tested on: Staphylococcus aureus; test: Antibacterial activity against Staphylococcus aureus CCM 4516/08 after 48 hrs by microdilution broth method; settings: CCM 4516/08, 48 h
[8] = tested on: Candida tropicalis; test: Antifungal activity against Candida tropicalis 156 after 24 hrs by microdilution broth method; settings: Candida tropicalis, 156, 24 h; in short: as §2
[9] = tested on: Mycobacterium tuberculosis; test: Antimycobacterial activity against Mycobacterium tuberculosis H37Rv 331/88 after 14 days; settings: H37Rv 331/88, 336 h
[10] = tested on: Mycobacterium kansasii; test: Antimycobacterial activity against Mycobacterium kansasii 6509/96 after 14 days; settings: 6509/96, 336 h
In short: (§3)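 Šula's semisynthetic medium micromethod at 37 °C, read after 7, 14 and 21 days. The 1.0 McFarland suspension was diluted 10^-4. MIC determined. 6509/96 is a clinical isolate.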

[11] = tested on: Mycobacterium kansasii; test: Antimycobacterial activity against Mycobacterium kansasii 235/80 after 14 days; settings: 235/80, 336 h; in short: as §3
[12] = tested on: Candida albicans; test: Antifungal activity against Candida albicans ATCC 44859 after 48 hrs by microdilution broth method; settings: ATCC 44859, 48 h; in short: as §2
[13] = tested on: Klebsiella pneumoniae; test: Antibacterial activity against ESBL-positive Klebsiella pneumoniae J 14368/08 after 24 hrs by microdilution broth method; settings: J 14368/08, 24 h; in short: as §1
[14] = tested on: Pseudomonas aeruginosa; test: Antibacterial activity against Pseudomonas aeruginosa CCM 1961 after 48 hrs by microdilution broth method; settings: CCM 1961, 48 h; in short: as §1
[15] = tested on: Mycobacterium kansasii; test: Antimycobacterial activity against Mycobacterium kansasii 235/80 after 7 days; settings: 235/80, 168 h; in short: as §3
[16] = tested on: Mycobacterium kansasii; test: Antimycobacterial activity against Mycobacterium kansasii 6509/96 after 21 days; settings: 6509/96, 504 h; in short: as §3
[17] = tested on: Trichophyton mentagrophytes; test: Antifungal activity against Trichophyton mentagrophytes 445 after 24 hrs by microdilution broth method; settings: Trichophyton mentagrophytes, 445, 24 h
[18] = tested on: Staphylococcus epidermidis; test: Antibacterial activity against Staphylococcus epidermidis H 6966/08 after 24 hrs by microdilution broth method; settings: H 6966/08, 24 h; in short: as §1
[19] = tested on: Klebsiella pneumoniae; test: Antibacterial activity against ESBL-positive Klebsiella pneumoniae J 14368/08 after 48 hrs by microdilution broth method; settings: J 14368/08, 48 h; in short: as §1
[20] = tested on: Staphylococcus aureus; test: Antibacterial activity against Staphylococcus aureus CCM 4516/08 after 24 hrs by microdilution broth method; settings: CCM 4516/08, 24 h
[21] = tested on: Trichosporon asahii; test: Antifungal activity against Trichosporon asahii 1188 after 24 hrs by microdilution broth method; settings: Trichosporon asahii, 1188, 24 h; in short: as §2
[22] = tested on: Staphylococcus epidermidis; test: Antibacterial activity against Staphylococcus epidermidis H 6966/08 after 48 hrs by microdilution broth method; settings: H 6966/08, 48 h; in short: as §1
[23] = tested on: Candida albicans; test: Antifungal activity against Candida albicans ATCC 44859 after 24 hrs by microdilution broth method; settings: ATCC 44859, 24 h; in short: as §2
[24] = tested on: Mycobacterium kansasii; test: Antimycobacterial activity against Mycobacterium kansasii 235/80 after 21 days; settings: 235/80, 504 h; in short: as §3
[25] = tested on: Mycobacterium tuberculosis; test: Antimycobacterial activity against Mycobacterium tuberculosis H37Rv 331/88 after 21 days; settings: H37Rv 331/88, 504 h
[26] = tested on: Mycobacterium avium; test: Antimycobacterial activity against Mycobacterium avium 330/80 after 21 days; settings: 330/80, 504 h
[27] = tested on: Trichophyton mentagrophytes; test: Antifungal activity against Trichophyton mentagrophytes 445 after 48 hrs by microdilution broth method; settings: Trichophyton mentagrophytes, 445, 48 h
[28] = tested on: Staphylococcus aureus; test: Antibacterial activity against methicillin-resistant Staphylococcus aureus H 5996/08 after 24 hrs by microdilution broth method; settings: H 5996/08, 24 h
[29] = tested on: Trichosporon asahii; test: Antifungal activity against Trichosporon asahii 1188 after 48 hrs by microdilution broth method; settings: Trichosporon asahii, 1188, 48 h; in short: as §2
[30] = tested on: Klebsiella pneumoniae; test: Antibacterial activity against Klebsiella pneumoniae D 11750/08 after 24 hrs by microdilution broth method; settings: D 11750/08, 24 h; in short: as §1
[31] = tested on: Mycobacterium kansasii; test: Antimycobacterial activity against Mycobacterium kansasii 6509/96 after 7 days; settings: 6509/96, 168 h; in short: as §3
[32] = tested on: Pseudomonas aeruginosa; test: Antibacterial activity against Pseudomonas aeruginosa CCM 1961 after 24 hrs by microdilution broth method; settings: CCM 1961, 24 h; in short: as §1
[33] = tested on: Aspergillus fumigatus; test: Antifungal activity against Aspergillus fumigatus 231 after 24 hrs by microdilution broth method; settings: Aspergillus fumigatus, 231, 24 h; in short: as §2
[34] = tested on: Nakaseomyces glabratus; test: Antifungal activity against Candida glabrata 20/I after 48 hrs by microdilution broth method; in short: as §2
[35] = tested on: Lichtheimia corymbifera; test: Antifungal activity against Absidia corymbifera 272 after 24 hrs by microdilution broth method; settings: Lichtheimia corymbifera, 272, 24 h; in short: as §2
[36] = tested on: Pichia kudriavzevii; test: Antifungal activity against Candida krusei E28 after 24 hrs by microdilution broth method; settings: E28, 24 h; in short: as §2
[37] = tested on: Lichtheimia corymbifera; test: Antifungal activity against Absidia corymbifera 272 after 48 hrs by microdilution broth method; settings: Lichtheimia corymbifera, 272, 48 h; in short: as §2
[38] = tested on: Aspergillus fumigatus; test: Antifungal activity against Aspergillus fumigatus 231 after 48 hrs by microdilution broth method; settings: Aspergillus fumigatus, 231, 48 h; in short: as §2
[39] = tested on: Nakaseomyces glabratus; test: Antifungal activity against Candida glabrata 20/I after 24 hrs by microdilution broth method; in short: as §2
[40] = tested on: Klebsiella pneumoniae; test: Antibacterial activity against Klebsiella pneumoniae D 11750/08 after 48 hrs by microdilution broth method; settings: D 11750/08, 48 h; in short: as §1
[41] = tested on: Enterococcus sp.; test: Antibacterial activity against Enterococcus sp. J 14365/08 after 24 hrs by microdilution broth method; settings: J 14365/08, 24 h; in short: as §1
[42] = tested on: Pichia kudriavzevii; test: Antifungal activity against Candida krusei E28 after 48 hrs by microdilution broth method; settings: E28, 48 h; in short: as §2

With O=C(Nc1cccc(I)c1)c1ccc([N+](=O)[O-])cc1O the MIC [1] was over 500 µM, the MIC [2] was over 500 µM and the MIC [3] was over 500 µM. It also gave an MIC [4] of 3.9 µM (≈ 1.5 µg/mL), an MIC [5] of 32 µM (≈ 12.3 µg/mL) and an MIC [6] of over 500 µM. The MIC [7] was 3.9 µM (≈ 1.5 µg/mL), the MIC [8] was over 500 µM and the MIC [9] was 16 µM (≈ 6.15 µg/mL). The MIC [10] was 16 µM (≈ 6.15 µg/mL), the MIC [11] was 16 µM (≈ 6.15 µg/mL) and the MIC [12] was over 500 µM. It also gave an MIC [13] of over 500 µM, an MIC [14] of over 500 µM and an MIC [15] of 8 µM (≈ 3.07 µg/mL). It also gave an MIC [16] of 16 µM (≈ 6.15 µg/mL), an MIC [17] of over 500 µM and an MIC [18] of 15.6 µM (≈ 6 µg/mL). For the same molecule, the MIC [19] was over 500 µM, the MIC [20] was 3.9 µM (≈ 1.5 µg/mL) and the MIC [21] was over 500 µM. For the same molecule, the MIC [22] was 15.6 µM (≈ 6 µg/mL), the MIC [23] was over 500 µM and the MIC [24] was 16 µM (≈ 6.15 µg/mL). For the same molecule, the MIC [25] was 16 µM (≈ 6.15 µg/mL), the MIC [26] was 62.5 µM (≈ 24 µg/mL) and the MIC [27] was over 500 µM. For the same molecule, the MIC [28] was 3.9 µM (≈ 1.5 µg/mL), the MIC [29] was over 500 µM and the MIC [30] was over 500 µM. It also gave an MIC [31] of 16 µM (≈ 6.15 µg/mL), an MIC [32] of over 500 µM and an MIC [33] of over 500 µM. The MIC [34] was over 500 µM, the MIC [35] was over 500 µM and the MIC [36] was over 500 µM. The MIC [37] was over 500 µM, the MIC [38] was over 500 µM and the MIC [39] was over 500 µM. The MIC [40] was over 500 µM, the MIC [41] was over 500 µM and the MIC [42] was over 500 µM.
For O=C(Nc1cccc([N+](=O)[O-])c1)c1ccc([N+](=O)[O-])cc1O, the MIC [1] was over 250 µM, the MIC [2] was over 250 µM and the MIC [3] was over 250 µM. For the same molecule, the MIC [4] was 125 µM (≈ 37.9 µg/mL), the MIC [5] was 125 µM (≈ 37.9 µg/mL) and the MIC [6] was over 250 µM. It also gave an MIC [7] of 62.5 µM (≈ 19 µg/mL), an MIC [8] of over 250 µM and an MIC [9] of 32 µM (≈ 9.7 µg/mL). The MIC [10] was 32 µM (≈ 9.7 µg/mL), the MIC [11] was 32 µM (≈ 9.7 µg/mL) and the MIC [12] was over 250 µM. For the same molecule, the MIC [13] was over 250 µM, the MIC [14] was over 250 µM and the MIC [15] was 32 µM (≈ 9.7 µg/mL). It also gave an MIC [16] of 32 µM (≈ 9.7 µg/mL), an MIC [17] of over 250 µM and an MIC [18] of 31.2 µM (≈ 9.48 µg/mL). For the same molecule, the MIC [19] was over 250 µM, the MIC [20] was 62.5 µM (≈ 19 µg/mL) and the MIC [21] was over 250 µM. For the same molecule, the MIC [22] was 62.5 µM (≈ 19 µg/mL), the MIC [23] was over 250 µM and the MIC [24] was 62.5 µM (≈ 19 µg/mL). It also gave an MIC [25] of 32 µM (≈ 9.7 µg/mL), an MIC [26] of 125 µM (≈ 37.9 µg/mL) and an MIC [27] of over 250 µM. It also gave an MIC [28] of 125 µM (≈ 37.9 µg/mL), an MIC [29] of over 250 µM and an MIC [30] of over 250 µM. It also gave an MIC [31] of 32 µM (≈ 9.7 µg/mL), an MIC [32] of over 250 µM and an MIC [33] of over 250 µM. For the same molecule, the MIC [34] was over 250 µM, the MIC [35] was over 250 µM and the MIC [36] was over 250 µM. It also gave an MIC [37] of over 250 µM, an MIC [38] of over 250 µM and an MIC [39] of over 250 µM. It also gave an MIC [40] of over 250 µM, an MIC [41] of over 250 µM and an MIC [42] of over 250 µM.
